The values that follow come from ChEMBL document CHEMBL3259611, “Suppression of inflammatory responses by handelin, a guaianolide dimer from Chrysanthemum boreale, via downregulation of NF-κB signaling and pro-inflammatory cytokine production” (J Nat Prod, 2014).

What all share (format): functional
Assay [1] relates to RAW264.7. Kind of assay: Antiinflammatory activity in mouse RAW264.7 cells assessed as inhibition of LPS-induced PGE2 production at 20 uM administered 1 hr prior to LPS challenge measured after 20 hrs by EIA relative to control. An outline of the steps:
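RAW 264.7 cells plated at 3 × 10^5 cells/mL, pretreated with compound for 1 h, then stimulated with 1 μg/mL LPS for 20 h. PGE2 in the supernatant was measured by immunoassay kit. Mean ± SD of triplicates.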

A further assay concerns Mus musculus. Description: Antiinflammatory activity in ICR mouse ear edema model assessed as inhibition of TPA-induced ear edema at 20 mg/kg, po administered 30 mins prior to TPA challenge measured after 4 hrs relative to vehicle-treated control. In outline:
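ICR mice (male, 18−20 g, 5 weeks old) dosed orally 30 min before TPA (1.0 μg in 20 μL acetone) was applied to inner and outer surfaces of the right ear. Killed by cervical dislocation after 4 h. Edema taken as the weight of a 5 mm punch biopsy of the right ear over the left. Ear homogenates were Western blotted for iNOS, COX-2 and IL-1β.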

The test system of the next assay is Rattus norvegicus. Kind of assay: Antiinflammatory activity in rat paw edema model assessed as inhibition of carrageenan-induced paw edema at 20 mg/kg, po administered 30 mins prior to carrageenan challenge measured after 4 hrs relative to vehicle-treated control. In outline: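 Male Sprague–Dawley rats (150–170 g, 5 weeks old); compound dissolved in 0.5% CMC-Na and given orally 30 min before subplantar injection of 0.1 mL 1% carrageenan suspension in saline into the right hind paw, with saline injected into the left. Paw volume read by plethysmometer at 0 h and up to 6 h; n = 6.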

The subject of assay [2] is RAW264.7. Kind of assay: Antiinflammatory activity in mouse RAW264.7 cells assessed as inhibition of LPS-induced nitric oxide production at 50 uM after 20 hrs by Griess assay relative to control. As to conditions: RAW264.7, 20 h. An outline of the steps: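 Positive-control run in the same LPS (1 μg/mL, 20 h) RAW 264.7 system. Nitrite was quantified by Griess reaction at 540 nm against a sodium nitrite standard curve. Inhibition expressed relative to vehicle control.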

On to `Cc1ccc(-c2cc(C(F)(F)F)nn2-c2ccc(S(N)(=O)=O)cc2)cc1` [CELECOXIB], for which the inhibition (INH) in the assay on RAW264.7 [1] was 81%.

`COc1ccc2c(c1)c(CC(=O)O)c(C)n2C(=O)c1ccc(Cl)cc1` [INDOMETHACIN]: the inhibition in vivo at 20 mg/kg in the assay on Mus musculus was determined as 53%; in the assay on Rattus norvegicus, 51%. For `CNC(=N)NCCC[C@H](N)C(=O)O` [TILARGININE], the inhibition at 50 µM with RAW264.7 [2] stood at 74%.
